# Assay results from ChEMBL document CHEMBL1130032, “Preparation and anti-HIV activity of N-3-substituted thymidine nucleoside analogs” (J Med Chem, 1997).
# Test system: CEM-c113
# Assay: Concentration required to reduce by 50% the viability of noninfected treated CEM-CL13 cells
# Type: functional
# Details: Homo sapiens; call rule not given here
# Method in brief: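 CEM-c113 cells, 1×10^4 per well, exposed to 10-fold dilutions of compound without virus; 7 days at 37 °C, 5% CO2; MTT viability read-out; CC50 = concentration reducing viability by 50% relative to uninfected untreated controls; triplicate wells, mean of at least two experiments.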
row,SMILES,CC50
1,Cc1cn(C2CC(n3c(=O)c(C)cn(C4CC(N=[N+]=[N-])C(CO)O4)c3=O)C(CO)O2)c(=O)[nH]c1=O (stereo not given),66 µM
2,COCCOCn1c(=O)c(C)cn(C2CC(N=[N+]=[N-])C(CO)O2)c1=O (stereo not given),281 µM
3,Cc1cn(C2CC(N=[N+]=[N-])C(CO)O2)c(=O)n(CCn2c(=O)c(C)cn(C3CC(N=[N+]=[N-])C(CO)O3)c2=O)c1=O (stereo not given),36 µM
4,Cc1cn(C2CC(N=[N+]=[N-])C(CO)O2)c(=O)n(CCN2C(=O)c3ccccc3C2=O)c1=O (stereo not given),227 µM
5,COc1nc(=O)n(CCn2c(=O)c(C)cn(C3CC(N=[N+]=[N-])C(CO)O3)c2=O)cc1C (stereo not given),29 µM
6,Cc1cn(C2CC(N=[N+]=[N-])C(CO)O2)c(=O)n(CCO)c1=O (stereo not given),161 µM
7,C=CCn1c(=O)c(C)cn(C2CC(N=[N+]=[N-])C(CO)O2)c1=O (stereo not given),350 µM
8,Cc1cn(C2CC(N=[N+]=[N-])C(CO)O2)c(=O)n(CC2CO2)c1=O (stereo not given),> 62 µM
9,Cc1cn(C2CC(N=[N+]=[N-])C(CO)O2)c(=O)n(N)c1=O (stereo not given),450 µM
10,Cc1cn(C2CC(N=[N+]=[N-])C(CO)O2)c(=O)n(CCCO)c1=O (stereo not given),154 µM
11,Cc1cn(C2CC(N=[N+]=[N-])C(CO)O2)c(=O)n(C)c1=O (stereo not given),355 µM
12,Cc1cn(C2CC(N=[N+]=[N-])C(CO)O2)c(=O)n(CC2COC(C)(C)O2)c1=O (stereo not given),> 131 µM
13,Cc1cn(C2CC(N=[N+]=[N-])C(CO)O2)c(=O)n(CC2CC(CO)=NO2)c1=O (stereo not given),26 µM
14,CCOC(=O)Cn1c(=O)c(C)cn(C2CC(N=[N+]=[N-])C(CO)O2)c1=O (stereo not given),283 µM
15,Cc1cn(CCn2c(=O)c(C)cn(C3CC(N=[N+]=[N-])C(CO)O3)c2=O)c(=O)[nH]c1=O (stereo not given),> 29 µM
16,Cc1cn(C2CC(N=[N+]=[N-])C(CO)O2)c(=O)n(CCBr)c1=O (stereo not given),53 µM
17,CCOC(Cn1c(=O)c(C)cn(C2CC(N=[N+]=[N-])C(CO)O2)c1=O)OCC (stereo not given),130 µM
18,CCOP(=O)(Cn1c(=O)c(C)cn(C2CC(N=[N+]=[N-])C(CO)O2)c1=O)OCC (stereo not given),240 µM
19,Cc1cn(C2CC(N=[N+]=[N-])C(CO)O2)c(=O)n(Cc2ccoc2)c1=O (stereo not given),> 288 µM
20,CCCCCn1c(=O)c(C)cn(C2CC(N=[N+]=[N-])C(CO)O2)c1=O (stereo not given),> 60 µM
21,Cc1cn(C2CC(N=[N+]=[N-])C(CO)O2)c(=O)n(Cc2ccccc2)c1=O (stereo not given),28 µM
22,Cc1cn(C2CC(N=[N+]=[N-])C(CO)O2)c(=O)n(CCCCCCO)c1=O (stereo not given),64 µM
23,Cc1cn(C2CC(N=[N+]=[N-])C(CO)O2)c(=O)n(CCN=[N+]=[N-])c1=O (stereo not given),60 µM
24,Cc1cn([C@H]2C[C@H](N=[N+]=[N-])[C@@H](CO)O2)c(=O)[nH]c1=O [ZIDOVUDINE],> 5 µM

# Test system: Human immunodeficiency virus 1
# Assay: Inhibition of HIV-1 LA1 cytopathic effects on CEM-CL13 cells in vitro.
# Type: functional, organism-based
# Details: Human immunodeficiency virus 1, CEM-CL13
# Method in brief: (§1)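 CEM-c113 cells (1×10^4/well) preincubated 1 h with 10-fold compound dilutions, then infected with HIV-1 LAI; cultured 7 days at 37 °C, 5% CO2; cytopathic effect scored by MTT viability versus infected untreated cells; EC50 = 50% reduction of CPE; triplicate, mean of ≥2 experiments.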
row,SMILES,EC50
1,Cc1cn(C2CC(n3c(=O)c(C)cn(C4CC(N=[N+]=[N-])C(CO)O4)c3=O)C(CO)O2)c(=O)[nH]c1=O (stereo not given),2.2 µM
2,COCCOCn1c(=O)c(C)cn(C2CC(N=[N+]=[N-])C(CO)O2)c1=O (stereo not given),5.6 µM
3,Cc1cn(C2CC(N=[N+]=[N-])C(CO)O2)c(=O)n(CCn2c(=O)c(C)cn(C3CC(N=[N+]=[N-])C(CO)O3)c2=O)c1=O (stereo not given),0.7 µM
4,Cc1cn(C2CC(N=[N+]=[N-])C(CO)O2)c(=O)n(CCN2C(=O)c3ccccc3C2=O)c1=O (stereo not given),110 µM
5,Cc1cn(C2CC(N=[N+]=[N-])C(CO)O2)c(=O)n(CCO)c1=O (stereo not given),0.3 µM
6,C=CCn1c(=O)c(C)cn(C2CC(N=[N+]=[N-])C(CO)O2)c1=O (stereo not given),32 µM
7,Cc1cn(C2CC(N=[N+]=[N-])C(CO)O2)c(=O)n(CC2CO2)c1=O (stereo not given),6.8 µM
8,Cc1cn(C2CC(N=[N+]=[N-])C(CO)O2)c(=O)n(N)c1=O (stereo not given),0.045 µM
9,Cc1cn(C2CC(N=[N+]=[N-])C(CO)O2)c(=O)n(CCCO)c1=O (stereo not given),0.15 µM
10,Cc1cn(C2CC(N=[N+]=[N-])C(CO)O2)c(=O)n(C)c1=O (stereo not given),0.94 µM
11,Cc1cn(C2CC(N=[N+]=[N-])C(CO)O2)c(=O)n(CC2COC(C)(C)O2)c1=O (stereo not given),1.3 µM
12,Cc1cn(C2CC(N=[N+]=[N-])C(CO)O2)c(=O)n(CC2CC(CO)=NO2)c1=O (stereo not given),0.5 µM
13,CCOC(=O)Cn1c(=O)c(C)cn(C2CC(N=[N+]=[N-])C(CO)O2)c1=O (stereo not given),1.47 µM
14,Cc1cn(CCn2c(=O)c(C)cn(C3CC(N=[N+]=[N-])C(CO)O3)c2=O)c(=O)[nH]c1=O (stereo not given),0.48 µM
15,Cc1cn(C2CC(N=[N+]=[N-])C(CO)O2)c(=O)n(CCBr)c1=O (stereo not given),2.67 µM
16,CCOC(Cn1c(=O)c(C)cn(C2CC(N=[N+]=[N-])C(CO)O2)c1=O)OCC (stereo not given),5 µM
17,CCOP(=O)(Cn1c(=O)c(C)cn(C2CC(N=[N+]=[N-])C(CO)O2)c1=O)OCC (stereo not given),0.071 µM
18,Cc1cn(C2CC(N=[N+]=[N-])C(CO)O2)c(=O)n(Cc2ccoc2)c1=O (stereo not given),143 µM
19,CCCCCn1c(=O)c(C)cn(C2CC(N=[N+]=[N-])C(CO)O2)c1=O (stereo not given),0.89 µM
20,Cc1cn(C2CC(N=[N+]=[N-])C(CO)O2)c(=O)n(CCCCCCO)c1=O (stereo not given),0.082 µM
21,Cc1cn(C2CC(N=[N+]=[N-])C(CO)O2)c(=O)n(CCN=[N+]=[N-])c1=O (stereo not given),0.26 µM
22,Cc1cn([C@H]2C[C@H](N=[N+]=[N-])[C@@H](CO)O2)c(=O)[nH]c1=O [ZIDOVUDINE],0.003 µM

# Test system: CEM-c113
# Assay: Concentration that reduces by 50% the HIV induced cytopathic effect on CEM-CL13 cells by MTT viability assay; NA = Not active
# Type: functional, cell-based, Homo sapiens
# Details: not given
# Method in brief: as §1
row,SMILES,EC50
1,COc1nc(=O)n(CCn2c(=O)c(C)cn(C3CC(N=[N+]=[N-])C(CO)O3)c2=O)cc1C (stereo not given),Not Active
2,Cc1cn(C2CC(N=[N+]=[N-])C(CO)O2)c(=O)n(Cc2ccccc2)c1=O (stereo not given),Not Active

# Test system: not listed separately
# Assay: Ratio of CC50 in CEM-CL13 cells to EC50 in HIV-1 LA1 infected CEM-CL13 cells.
# Type: functional
# Details: not given
# Method in brief: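 Selectivity index computed as CC50 (MTT viability of uninfected treated CEM-c113 cells) divided by EC50 (MTT protection of HIV-1 LAI-infected CEM-c113 cells), both from 7-day cultures at 37 °C exposed to 10-fold compound dilutions.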
row,SMILES,Ratio
1,Cc1cn(C2CC(n3c(=O)c(C)cn(C4CC(N=[N+]=[N-])C(CO)O4)c3=O)C(CO)O2)c(=O)[nH]c1=O (stereo not given),30
2,COCCOCn1c(=O)c(C)cn(C2CC(N=[N+]=[N-])C(CO)O2)c1=O (stereo not given),50
3,Cc1cn(C2CC(N=[N+]=[N-])C(CO)O2)c(=O)n(CCn2c(=O)c(C)cn(C3CC(N=[N+]=[N-])C(CO)O3)c2=O)c1=O (stereo not given),51
4,Cc1cn(C2CC(N=[N+]=[N-])C(CO)O2)c(=O)n(CCN2C(=O)c3ccccc3C2=O)c1=O (stereo not given),2
5,Cc1cn(C2CC(N=[N+]=[N-])C(CO)O2)c(=O)n(CCO)c1=O (stereo not given),537
6,C=CCn1c(=O)c(C)cn(C2CC(N=[N+]=[N-])C(CO)O2)c1=O (stereo not given),11
7,Cc1cn(C2CC(N=[N+]=[N-])C(CO)O2)c(=O)n(CC2CO2)c1=O (stereo not given),9
8,Cc1cn(C2CC(N=[N+]=[N-])C(CO)O2)c(=O)n(N)c1=O (stereo not given),10000
9,Cc1cn(C2CC(N=[N+]=[N-])C(CO)O2)c(=O)n(CCCO)c1=O (stereo not given),1027
10,Cc1cn(C2CC(N=[N+]=[N-])C(CO)O2)c(=O)n(C)c1=O (stereo not given),380
11,Cc1cn(C2CC(N=[N+]=[N-])C(CO)O2)c(=O)n(CC2COC(C)(C)O2)c1=O (stereo not given),100
12,Cc1cn(C2CC(N=[N+]=[N-])C(CO)O2)c(=O)n(CC2CC(CO)=NO2)c1=O (stereo not given),52
13,CCOC(=O)Cn1c(=O)c(C)cn(C2CC(N=[N+]=[N-])C(CO)O2)c1=O (stereo not given),193
14,Cc1cn(CCn2c(=O)c(C)cn(C3CC(N=[N+]=[N-])C(CO)O3)c2=O)c(=O)[nH]c1=O (stereo not given),60
15,Cc1cn(C2CC(N=[N+]=[N-])C(CO)O2)c(=O)n(CCBr)c1=O (stereo not given),20
16,CCOC(Cn1c(=O)c(C)cn(C2CC(N=[N+]=[N-])C(CO)O2)c1=O)OCC (stereo not given),26
17,CCOP(=O)(Cn1c(=O)c(C)cn(C2CC(N=[N+]=[N-])C(CO)O2)c1=O)OCC (stereo not given),3380
18,Cc1cn(C2CC(N=[N+]=[N-])C(CO)O2)c(=O)n(Cc2ccoc2)c1=O (stereo not given),2
19,CCCCCn1c(=O)c(C)cn(C2CC(N=[N+]=[N-])C(CO)O2)c1=O (stereo not given),>67
20,Cc1cn(C2CC(N=[N+]=[N-])C(CO)O2)c(=O)n(CCCCCCO)c1=O (stereo not given),780
21,Cc1cn(C2CC(N=[N+]=[N-])C(CO)O2)c(=O)n(CCN=[N+]=[N-])c1=O (stereo not given),230
22,Cc1cn([C@H]2C[C@H](N=[N+]=[N-])[C@@H](CO)O2)c(=O)[nH]c1=O [ZIDOVUDINE],1667
